The nature of data set [1]: Cmax in human plasma at 40 mg administered as single dose. It is filed as ADME, organism-based. On the set-up: dose 40 mg. A digest of the protocol: (§1)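 Phase 1 single ascending oral dose in healthy volunteers, about 5–6 subjects per dose. Total plasma drug Cmax and AUC(0-∞) were measured. Free-drug exposures were derived using plasma protein binding.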
Data set [2] can be described thus: Half life in rat at 1 mg/kg, iv. The format is ADME, organism-based. Also on record: dose 1 mg/kg, route intravenous. The note with it: in vivo. The gist of the method: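 Intravenous 1 mg/kg dose in rat or dog. Terminal half-life was derived from plasma concentrations and is reported as the geometric mean of n = 2 animals per group.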
Data set [3] deals with Plasma. Kind of data set: fAUC (0 to infinity) in human plasma at 320 mg administered as single dose. The format is ADME, cell-free. The gist of the method:
(§2)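 Phase 1 single ascending oral dose in healthy volunteers, with N per dose group. Total plasma Cmax and AUC(0-∞) were measured. Free-drug exposures were derived from these using plasma protein binding (human plasma fu measured at 0.5 μg/mL).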

Data set [4] has as its system Plasma. In words: fCmax in human plasma at 240 mg administered as single dose. The format is ADME, cell-free. A digest of the protocol: as §2
Data set [5] concerns Homo sapiens. Kind of data set: Inhibition of HMG-CoA reductase in human assessed as decrease in AUC (0 to 72 hrs) of mevalonate level in plasma at 120 mg administered as single dose relative to control. The format is functional.
Data set [6] deals with Homo sapiens. Kind of data set: Inhibition of HMG-CoA reductase in human assessed as decrease in AUC (0 to 24 hrs) of mevalonate level in plasma at 320 mg administered as single dose relative to control. The format is organism-based. The note with it: in vivo.
A short description of data set [7]: Cmax in human plasma at 320 mg administered as single dose. On the set-up: dose 320 mg. The format is ADME, organism-based. The gist of the method:
as §1

Data set [8] relates to Homo sapiens. Kind of data set: Inhibition of HMG-CoA reductase in human assessed as decrease in AUC (0 to 72 hrs) of mevalonate level in plasma at 10 mg administered as single dose relative to control. It is filed as functional.
Data set [9] relates to Homo sapiens. In words: Inhibition of HMG-CoA reductase in human assessed as decrease in AUC (0 to 24 hrs) of mevalonate level in plasma at 3 mg administered as single dose relative to control. It is filed as functional.
Data set [10] relates to Homo sapiens. Kind of data set: Inhibition of HMG-CoA reductase in human assessed as decrease in AUC (0 to 72 hrs) of mevalonate level in plasma at 40 mg administered as single dose relative to control. The format is functional.
Data set [11] is described as follows: Terminal half life in human plasma at 40 mg administered as single dose. Conditions: read-out: beta t1/2 (converted). It is filed as ADME, cell-free.
The nature of data set [12]: AUC (0 to infinity) in human plasma at 40 mg administered as single dose. It is filed as ADME, cell-free. On the set-up: dose 40 mg, time infinity. The gist of the method:
as §1

Another data set concerns Rattus norvegicus. Kind of data set: fAUC (0 to 24 hrs) in rat at 1 mg/kg, iv. The format is ADME, organism-based. The note with it: in vivo. Also on record: dose 1 mg/kg, route intravenous. A digest of the protocol: (§3)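 Rat and dog given 1 mg/kg iv, or po at 10 mg/kg (rat) or 5 mg/kg (dog). Plasma sampled to 24 h. AUC(0-24) as free drug using plasma protein binding values. Geometric mean of n = 2 animals/group; dog po n = 3 or n = 1.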

A short description of data set [13]: Cmax in human plasma at 120 mg administered as single dose. The format is ADME, organism-based. Also on record: dose 120 mg. The gist of the method:
as §1

Data set [14] in a line: AUC (0 to infinity) in human plasma at 320 mg administered as single dose. It is filed as ADME, cell-free. On the set-up: dose 320 mg, time infinity. A digest of the protocol: as §1
Data set [15] deals with T1, 3-hydroxy-3-methylglutaryl-coenzyme A reductase (Rattus norvegicus, UniProt P51639).
T1 sequence (P51639 whole entry): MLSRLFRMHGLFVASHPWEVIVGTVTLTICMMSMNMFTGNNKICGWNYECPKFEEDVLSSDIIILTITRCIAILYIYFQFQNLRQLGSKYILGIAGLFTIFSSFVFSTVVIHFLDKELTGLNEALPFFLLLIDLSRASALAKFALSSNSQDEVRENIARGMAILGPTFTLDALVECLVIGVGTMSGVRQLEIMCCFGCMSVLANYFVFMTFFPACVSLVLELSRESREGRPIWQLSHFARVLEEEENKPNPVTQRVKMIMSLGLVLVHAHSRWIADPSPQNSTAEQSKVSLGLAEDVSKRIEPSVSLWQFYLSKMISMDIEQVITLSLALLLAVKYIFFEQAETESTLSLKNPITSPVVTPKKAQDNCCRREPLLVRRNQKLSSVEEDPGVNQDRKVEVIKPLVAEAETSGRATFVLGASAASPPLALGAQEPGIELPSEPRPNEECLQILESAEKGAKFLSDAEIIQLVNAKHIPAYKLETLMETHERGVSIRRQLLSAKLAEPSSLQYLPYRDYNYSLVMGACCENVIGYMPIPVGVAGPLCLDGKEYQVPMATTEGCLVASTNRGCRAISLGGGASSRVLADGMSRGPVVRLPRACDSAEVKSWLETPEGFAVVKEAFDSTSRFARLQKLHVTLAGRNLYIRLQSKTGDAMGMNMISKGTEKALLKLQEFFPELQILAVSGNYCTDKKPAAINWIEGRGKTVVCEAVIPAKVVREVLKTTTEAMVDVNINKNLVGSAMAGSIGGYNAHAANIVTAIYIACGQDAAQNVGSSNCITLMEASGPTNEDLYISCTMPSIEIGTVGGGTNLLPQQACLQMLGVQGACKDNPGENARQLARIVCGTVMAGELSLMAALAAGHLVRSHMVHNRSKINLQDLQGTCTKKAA
Kind of data set: Inhibition of HMG-CoA reductase in Sprague-Dawley rat liver microsomes using [14C]HMG-CoA as substrate preincubated for 0.5 hrs before substrate addition measured after 0.75 hrs by beta scintillation counting. Also on record: species or system Microsome. A digest of the protocol: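 Enzyme inhibition was measured in an HMG-CoA reductase preparation from rat microsomes. IC50 is reported as mean ± SEM of n ≥ 2 independent determinations.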

The nature of data set [16]: Oral bioavailability in dog at 5 mg/kg. The format is ADME, organism-based, Canis lupus familiaris. Conditions: in vivo. The gist of the method: as §3
A short description of data set [17]: Fraction unbound in dog plasma at 0.5 ug/ml. It is filed as ADME, cell-free, Canis lupus familiaris. A digest of the protocol:
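Unbound fraction in rat, dog or human plasma, measured at a drug concentration of 0.5 μg/mL.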

The subject of data set [18] is Plasma. Kind of data set: fAUC (0 to infinity) in human plasma at 20 mg administered as single dose. It is filed as ADME, cell-free. The gist of the method:
as §2

The subject of data set [19] is Homo sapiens. In words: Inhibition of HMG-CoA reductase in human assessed as decrease in AUC (0 to 24 hrs) of mevalonate level in plasma at 160 mg administered as single dose relative to control. It is filed as functional.
Data set [20] concerns Plasma. In words: fAUC (0 to infinity) in human plasma at 160 mg administered as single dose. It is filed as ADME, cell-free. The gist of the method: as §2
In data set [21] the test system is Homo sapiens. Kind of data set: Inhibition of HMG-CoA reductase in human assessed as decrease in AUC (0 to 72 hrs) of mevalonate level in plasma at 80 mg administered as single dose relative to control. The format is functional.
Data set [22] concerns Homo sapiens. In words: Inhibition of HMG-CoA reductase in human assessed as decrease in AUC (0 to 72 hrs) of mevalonate level in plasma at 5 mg administered as single dose relative to control. The format is functional.
Data set [23] has as its system Plasma. Kind of data set: fCmax in human plasma at 5 mg administered as single dose. The format is ADME, cell-free. A digest of the protocol:
as §2

Data set [24] deals with Plasma. Kind of data set: fCmax in human plasma at 20 mg administered as single dose. It is filed as ADME, cell-free. The gist of the method:
as §2

Data set [25] has as its system Homo sapiens. In words: Inhibition of HMG-CoA reductase in human assessed as decrease in AUC (0 to 24 hrs) of mevalonate level in plasma at 5 mg administered as single dose relative to control. The format is functional.
A short description of data set [26]: Cmax in human plasma at 10 mg administered qd for 14 days. Also on record: dose 10 mg. It is filed as ADME, organism-based.
Data set [27] has as its system Homo sapiens. Kind of data set: Inhibition of HMG-CoA reductase in human assessed as decrease in AUC (0 to 24 hrs) of mevalonate level in plasma at 10 mg administered qd for 14 days relative to control. The format is functional.

The values that follow come from ChEMBL document CHEMBL1781963, “Discovery of novel hepatoselective HMG-CoA reductase inhibitors for treating hypercholesterolemia: a bench-to-bedside case study on tissue selective drug distribution” (Bioorg Med Chem Lett, 2011).

For the molecule `O=C([O-])C[C@H](O)C[C@H](O)CCn1c(-c2ccc(F)cc2)nc(C(=O)NCc2cccc(F)c2)c1C1CC1.[Na+]`, the highest concentration (Cmax) – broadly, the maximum level reached in the sampled fluid or tissue – in data set [1] amounted to 2.25 ng/mL; in data set [7] it was 44.1 ng/mL; in [13], 3.31 ng/mL. Further, the half-life in data set [2] was 0.43 h; in data set [11], 3.22 h. Further, the fAUC in the data set with Plasma [3] amounted to 10.4 ng·h/mL; in the data set with Rattus norvegicus, 83 ng·h/mL. Moreover, in the data set on Plasma [4], the fCmax was determined as 2.69 ng/mL. Also, the “inhibition (INH)” value is -17% in the data set with Homo sapiens [5]; -61% in the data set on Homo sapiens [6]; -13% in the data set with Homo sapiens [8]; -5% with Homo sapiens [9]; -19% with Homo sapiens [10]. Besides, the AUC(0-inf) (usually total exposure, with the tail of the curve extrapolated) is 6.27 ng·h/mL in data set [12] and 36 ng·h/mL in data set [14]. Besides, the IC50 (in general, the point on the concentration scale where inhibition reaches its midpoint) in data set [15] is 1.2 nM. For the same molecule, in [16], the bioavailability (commonly dose-corrected exposure relative to a reference, in per cent) was 2.2%. In addition, in data set [17], the unbound share (fraction unbound) (as a rule, free concentration divided by total concentration) at 0.5 ug/ml came out at 0.43.

With `Cc1ccc(CNC(=O)c2nn(-c3ccc(F)cc3)c(CC[C@@H](O)C[C@@H](O)CC(=O)O)c2C(C)C)cc1`, the figures for the fAUC in the data set on Plasma [18], in the data set with Plasma [20] and in the data set with Rattus norvegicus were 98.4 ng·h/mL, 1280 ng·h/mL and 10 ng·h/mL, respectively. The peak concentration (Cmax) in data set [1] came to 1770 ng/mL. Besides, the half-life in [2] was 0.34 h; in [11], 8.57 h. For the same molecule, the “inhibition (INH)” value with Homo sapiens [19] was -55%; in the data set with Homo sapiens [21], -29%; with Homo sapiens [22], 3%; in the data set on Homo sapiens [10] it was -3%; in the data set on Homo sapiens [25], -13%. Moreover, the values for the fCmax in the data set on Plasma [23] and in the data set on Plasma [24] were 10 ng/mL and 37.7 ng/mL, respectively. The AUC(0-inf) in data set [12] was 5110 ng·h/mL. In data set [15], this molecule displayed an IC50 of 1 nM. Moreover, in data set [16], the bioavailability stood at 44%. For the same molecule, the free fraction (fraction unbound) at 0.5 ug/ml in [17] worked out at 0.032.

For the molecule `CC(C)c1nc(N(C)S(C)(=O)=O)nc(-c2ccc(F)cc2)c1/C=C/[C@@H](O)C[C@@H](O)CC(=O)O` [ROSUVASTATIN], the concentration in data set [26] peaked (Cmax) at 4.58 ng/mL. Also, the “inhibition (INH)” value in the data set on Homo sapiens [27] is 29.9%.
